Assay results as given in ChEMBL document CHEMBL1157589, “Antifungal 3,5-disubstituted furanones: From 5-acyloxymethyl to 5-alkylidene derivatives” (Bioorg Med Chem, 2010).
Activity calls are given as the source filed them.

Experiments:
[1] = system: Candida albicans; experiment: Antifungal activity against Candida albicans ATCC 44859 after 48 hrs by microdilution method; type: functional; conditions: for MIC80: ATCC 44859, 48 h
Procedure, shortened: (§1)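 Yeasts held on Sabouraud dextrose agar. MIC by NCCLS M27-A broth microdilution in RPMI 1640 with L-glutamine, buffered with 0.165 M MOPS to pH 7.0. Compounds in DMSO (≤2% final), twofold dilutions 500–0.48. Final inoculum 5 × 10³ ± 0.2 cfu mL⁻¹. Incubated at 35 °C; absorbance at 540 nm read at 24 and 48 h. MIC is 80% growth inhibition versus control; run twice in duplicate.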

[2] = system: Candida albicans; experiment: Antifungal activity against Candida albicans ATCC 90028 after 24 hrs by microdilution method; type: functional; conditions: for MIC80: ATCC 90028, 24 h; procedure, shortened: as §1
[3] = system: Candida albicans; experiment: Antifungal activity against Candida albicans ATCC 90028 after 48 hrs by microdilution method; type: functional; conditions: for MIC80: ATCC 90028, 48 h; procedure, shortened: as §1
[4] = system: Candida parapsilosis; experiment: Antifungal activity against Candida parapsilosis ATCC 22019 after 24 hrs by microdilution method; type: functional; conditions: for MIC80: Lodderomyces parapsilosis, ATCC 22019, 24 h; procedure, shortened: as §1
[5] = system: Candida parapsilosis; experiment: Antifungal activity against Candida parapsilosis ATCC 22019 after 48 hrs by microdilution method; type: functional; conditions: for MIC80: Lodderomyces parapsilosis, ATCC 22019, 48 h; procedure, shortened: as §1
[6] = system: Pichia kudriavzevii; experiment: Antifungal activity against Candida krusei ATCC 6258 after 24 hrs by microdilution method; type: functional; conditions: for MIC80: ATCC 6258, 24 h; procedure, shortened: as §1
[7] = system: Pichia kudriavzevii; experiment: Antifungal activity against Candida krusei ATCC 6258 after 48 hrs by microdilution method; type: functional; conditions: for MIC80: ATCC 6258, 48 h; procedure, shortened: as §1
[8] = system: Pichia kudriavzevii; experiment: Antifungal activity against Candida krusei E28 after 24 hrs by microdilution method; type: functional; conditions: for MIC80: E28, 24 h; procedure, shortened: as §1
[9] = system: Pichia kudriavzevii; experiment: Antifungal activity against Candida krusei E28 after 48 hrs by microdilution method; type: functional; conditions: for MIC80: E28, 48 h; procedure, shortened: as §1
[10] = system: Candida tropicalis; experiment: Antifungal activity against Candida tropicalis 156 after 24 hrs by microdilution method; type: functional; conditions: for MIC80: Candida tropicalis, 156, 24 h; procedure, shortened: as §1
[11] = system: Candida tropicalis; experiment: Antifungal activity against Candida tropicalis 156 after 48 hrs by microdilution method; type: functional; conditions: for MIC80: Candida tropicalis, 156, 48 h; procedure, shortened: as §1
[12] = system: Clavispora lusitaniae; experiment: Antifungal activity against Candida lusitaniae 2446/I after 24 hrs by microdilution method; type: functional; procedure, shortened: as §1
[13] = system: Clavispora lusitaniae; experiment: Antifungal activity against Candida lusitaniae 2446/I after 48 hrs by microdilution method; type: functional; procedure, shortened: as §1
[14] = system: Trichosporon beigelii; experiment: Antifungal activity against Trichosporon beigelii 1188 after 24 hrs by microdilution method; type: functional; conditions: for MIC80: Trichosporon beigelii, 1188, 24 h; procedure, shortened: as §1
[15] = system: Trichosporon beigelii; experiment: Antifungal activity against Trichosporon beigelii 1188 after 48 hrs by microdilution method; type: functional; conditions: for MIC80: Trichosporon beigelii, 1188, 48 h; procedure, shortened: as §1
[16] = system: Aspergillus fumigatus; experiment: Antifungal activity against Aspergillus fumigatus 231 after 24 hrs by microdilution method; type: functional; conditions: for MIC80: Aspergillus fumigatus, 231, 24 h
Procedure, shortened: (§2)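 Filamentous strains held on Sabouraud dextrose agar. NCCLS M27-A broth microdilution in RPMI 1640 with L-glutamine and 0.165 M MOPS, pH 7.0. DMSO diluent ≤2% final; twofold dilutions 500–0.48. Inoculum 5 × 10³ ± 0.2 cfu mL⁻¹ final.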

[17] = system: Aspergillus fumigatus; experiment: Antifungal activity against Aspergillus fumigatus 231 after 48 hrs by microdilution method; type: functional; conditions: for MIC80: Aspergillus fumigatus, 231, 48 h; procedure, shortened: as §2
[18] = system: Lichtheimia corymbifera; experiment: Antifungal activity against Absidia corymbifera 272 after 24 hrs by microdilution method; type: functional; conditions: for MIC80: Lichtheimia corymbifera, 272, 24 h; procedure, shortened: as §2
[19] = system: Lichtheimia corymbifera; experiment: Antifungal activity against Absidia corymbifera 272 after 48 hrs by microdilution method; type: functional; conditions: for MIC80: Lichtheimia corymbifera, 272, 48 h; procedure, shortened: as §2
[20] = system: Trichophyton mentagrophytes; experiment: Antifungal activity against Trichophyton mentagrophytes 445 after 72 hrs by microdilution method; type: functional; conditions: for MIC80: Trichophyton mentagrophytes, 445, 72 h
Procedure, shortened: (§3)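 Dermatophyte held on Sabouraud dextrose agar. M27-A microdilution in MOPS-buffered (0.165 M, pH 7.0) RPMI 1640 with L-glutamine. DMSO ≤2% final; twofold dilutions 500–0.48. Inoculum 5 × 10³ ± 0.2 cfu mL⁻¹ final. Incubated at 35 °C; MIC read visually at 72 and 120 h as 80% inhibition of control growth; determined twice in duplicate.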

[21] = system: Trichophyton mentagrophytes; experiment: Antifungal activity against Trichophyton mentagrophytes 445 after 120 hrs by microdilution method; type: functional; procedure, shortened: as §3
[22] = system: Candida albicans; experiment: Antifungal activity against Candida albicans ATCC 44859 after 24 hrs by microdilution method; type: functional; conditions: for MIC80: ATCC 44859, 24 h; procedure, shortened: as §1
[23] = system: Nakaseomyces glabratus; experiment: Antifungal activity against Candida glabrata 20/I after 24 hrs by microdilution method; type: functional; procedure, shortened: as §1
[24] = system: Nakaseomyces glabratus; experiment: Antifungal activity against Candida glabrata 20/I after 48 hrs by microdilution method; type: functional; procedure, shortened: as §1
[25] = system: HL-60; experiment: Cytostatic activity against human HL60 cells after 72 hrs by XTT assay; type: functional, cell-based; conditions: Homo sapiens, HL-60, 72 h; read-out: IC50
Procedure, shortened: (§4)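 Leukemia cells (L1210 ATCC CCL 219, CCRF-CEM ATCC CCL 119, HL-60 ATCC CCL 240) grown in 24-well plates in RPMI 1640 with fetal calf serum. Growth assessed 72 h after drug addition. Viability measured by XTT spectrophotometric assay; potency given as IC50.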

[26] = system: CCRF-CEM; experiment: Cytostatic activity against human CCRF-CEM cells after 72 hrs by XTT assay; type: functional, cell-based; conditions: Homo sapiens, CCRF-CEM, 72 h; read-out: IC50; procedure, shortened: as §4
[27] = system: HeLa S3; experiment: Cytostatic activity against human HeLaS3 cells after 48 hrs by XTT assay; conditions: Homo sapiens, HeLa S3, 48 h; read-out: IC50

O=C1CCC=C1c1ccc(Cl)c(Cl)c1
inactive: Activity [1] | Activity [2] | Activity [3] | Activity [4] | Activity [5] | Activity [6] | Activity [7] | Activity [8] | Activity [9] | Activity [10] | Activity [11] | Activity [12] | Activity [13] | Activity [14] | Activity [15] | Activity [16] | Activity [17] | Activity [18] | Activity [19] | Activity [20] | Activity [21] | Activity [22]

OC(Cn1cncn1)(Cn1cncn1)c1ccc(F)cc1F [FLUCONAZOLE]
0.8 µM: MIC80 [2]
3.3 µM: MIC80 [3] | MIC80 [12] | MIC80 [13]
> 50 µM: MIC80 [6] | MIC80 [7] | MIC80 [8] | MIC80 [9] | MIC80 [24] | MIC80 [16] | MIC80 [17] | MIC80 [18] | MIC80 [19]
4 µM: MIC80 [14]
17 µM: MIC80 [20]
2 µM: MIC80 [1]
22 µM: MIC80 [23]
13 µM: MIC80 [5]
3 µM: MIC80 [10]
6.5 µM: MIC80 [4]
1 µM: MIC80 [22]
9 µM: MIC80 [15]
5 µM: MIC80 [11]

COC(=O)c1ccc(OCC2C=C(c3ccc(Br)cc3)C(=O)O2)cc1 (configuration not stated)
4.05 µM: IC50 [25]
1.25 µM: IC50 [26]
125 µM: MIC80 [19]
4.5 µM: IC50 [27]
7.81 µM: MIC80 [3] | MIC80 [12] | MIC80 [14] | MIC80 [17]
1.95 µM: MIC80 [1]
62.5 µM: MIC80 [18]
15.6 µM: MIC80 [4] | MIC80 [5] | MIC80 [6] | MIC80 [7] | MIC80 [8] | MIC80 [9] | MIC80 [10] | MIC80 [11] | MIC80 [13] | MIC80 [15]
3.9 µM: MIC80 [2] | MIC80 [23] | MIC80 [24] | MIC80 [16] | MIC80 [20] | MIC80 ([21]; Trichophyton mentagrophytes, 445, 120 h)
0.48 µM: MIC80 [22]
